Measured values from publication PMC3040319 (Pharmaceutical Research, 2010).
Read-outs that look alike come from different tables or passages of the source. Marks after values point to notes of the source that are not given here.

Key:
[1] = Tissue accumulation of platinum in Oct1+/+ and Oct1-/- mice; type: in vivo, mouse; settings: for Brain Normalized platinum / Heart Normalized platinum / Intestine Normalized platinum / Kidney Normalized platinum / Liver Normalized platinum / Muscle Normalized platinum: divided by plasma concentration
Method in brief: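 Male FVB Oct1+/+ and Oct1-/- mice (8 weeks) were given 8 mg/kg in saline i.v. by tail vein and killed 1 h later. Liver, kidney, heart, lung, brain, intestine, spleen and muscle were snap-frozen. Total Pt was measured by ICP-MS in 10–30 mg tissue and reported as nmol/g tissue; plasma was reported in μM.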

genomic DNA = assay: Platinum-DNA adduct formation in primary mouse hepatocytes; type: cell-based
Method in brief: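 Attached wild-type or Oct1-/- mouse hepatocytes were exposed to 10 μM test compound for 1 h at 37°C in serum-free medium, with or without OCT1 inhibitor. Cells were then washed with ice-cold PBS. Genomic DNA was kit-purified. DNA-bound Pt was measured by ICP-MS, and DNA by A260 from the same preparation. Adduct level expressed as pmol Pt/μg DNA.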

[2] = Plasma platinum pharmacokinetics in Oct1+/+ and Oct1-/- mice; type: in vivo, mouse; settings: single i.v. 8 mg/kg
Method in brief: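 Male FVB Oct1+/+ and Oct1-/- mice (8 weeks) received a single tail-vein dose of 8 mg/kg in saline. Heparinised plasma was taken by heart puncture at 15 and 30 min and at 1, 2, 3, 4, 8, 10, 24 and 48 h. Total Pt in 5 μl plasma and in urine was measured by ICP-MS. Parameters (Vss, CL, renal CL) came from two-compartment analysis.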

[3] = system: primary mouse hepatocytes; type: in vitro ADME
Oct1+/+ and Oct1-/- mice = assay: Toxicity study of CDPCP in Oct1+/+ and Oct1-/- mice; type: in vivo, mouse; settings: for Kidney histopathological examination (affected/examined animals) / Liver histopathological examination (affected/examined animals): 24 hr after third i.v. dose; for liver-to-body-weight ratio increase compared with saline-treated mice: 120 mg/kg reduced to 90 mg/kg
Method in brief: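 Male Oct1+/+ and Oct1-/- mice (8 weeks, ≥9 per group) were randomised to saline or test compound. Dosing was by tail vein once weekly ×3 (120 mg/kg initially, later 90 mg/kg). Body weight was recorded three times weekly. Mice were fasted ≥16 h and killed under isoflurane 24 h after the last dose. Measures: serum ALT/AST/ALKP and liver weight. Liver and kidney were fixed in 4% paraformaldehyde, paraffin-embedded and H&E stained; affected/examined animals were counted.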

human OCT1 = target: T1, human OCT1 (Homo sapiens, UniProt O15245); assay: Cellular accumulation of platinum in HEK-hOCT1 cells; type: in vitro ADME; settings: 10 μM, 1 h
T1 sequence (O15245 1-554): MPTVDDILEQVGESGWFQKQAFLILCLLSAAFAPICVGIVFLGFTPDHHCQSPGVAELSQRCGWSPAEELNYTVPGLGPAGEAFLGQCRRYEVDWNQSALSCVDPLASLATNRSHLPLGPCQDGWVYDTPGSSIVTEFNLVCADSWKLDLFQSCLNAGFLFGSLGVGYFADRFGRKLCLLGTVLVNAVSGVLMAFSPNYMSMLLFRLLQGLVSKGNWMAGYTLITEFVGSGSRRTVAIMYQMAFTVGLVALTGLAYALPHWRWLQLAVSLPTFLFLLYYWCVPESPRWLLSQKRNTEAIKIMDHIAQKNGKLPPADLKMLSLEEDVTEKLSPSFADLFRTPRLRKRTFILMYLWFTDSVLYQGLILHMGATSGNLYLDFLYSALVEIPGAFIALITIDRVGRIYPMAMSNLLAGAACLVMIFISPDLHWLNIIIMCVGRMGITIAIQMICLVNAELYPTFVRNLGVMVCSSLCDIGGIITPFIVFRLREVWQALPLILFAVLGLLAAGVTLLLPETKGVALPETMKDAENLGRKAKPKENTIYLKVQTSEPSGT
Method in brief: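 HEK293 cells stably carrying full-length mouse Oct1 cDNA in pcDNA5/FRT, selected with hygromycin B; the human OCT1 line's construct is not described. Cells grown in DMEM H21 with 10% FBS at 37°C, 5% CO2. Exposed to 10 μM test compound in serum-free medium for 1 h, then washed 3× with ice-cold PBS. Digested in 70% nitric acid at 65°C for ≥2.5 h. Pt measured by ICP-MS, normalised to BCA protein.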

[4] = OCT1 KO mice, 1 h after IV 8 mg/kg
[5] = OCT1 WT mice, 1 h after IV 8 mg/kg
[6] = hepatocytes from Oct1 wild-type mice, disopyramide 150 μM
[7] = Oct1+/+ mice, i.v. once weekly for 3 weeks
[8] = Oct1-/- mice, i.v. once weekly for 3 weeks

## [NH3+][Pt-2]([NH3+])([Cl])[n+]1ccccc1 (stereo not drawn) [CDPCP, cis-diammine(pyridine)chloroplatinum(II)]
[1]; 1 h after 8 mg/kg
  total platinum in plasma, fold higher in Oct1-/- than wild-type mice: 1.3 fold
[1]; 1 h after IV 8 mg/kg
  Brain Absolute platinum, OCT1 WT/KO ratio: 0.9
  Brain Normalized platinum, OCT1 WT/KO ratio: 1.2
  Heart Absolute platinum, OCT1 WT/KO ratio: 0.6**
  Heart Normalized platinum, OCT1 WT/KO ratio: 0.8*
  Intestine Absolute platinum, OCT1 WT/KO ratio: 2.8*
  Kidney Absolute platinum, OCT1 WT/KO ratio: 0.7*
  Kidney Normalized platinum, OCT1 WT/KO ratio: 1.0
  Liver Absolute platinum, OCT1 WT/KO ratio: 2.1**
  Muscle Absolute platinum, OCT1 WT/KO ratio: 0.8*
  Muscle Normalized platinum, OCT1 WT/KO ratio: 1.0
  Plasma platinum, OCT1 WT/KO ratio: 0.8**
[1]; [4]
  Brain Absolute platinum: 0.487 ± 0.128 pmol/g tissue
  Heart Absolute platinum: 15.4 ± 1.83 pmol/g tissue
  Intestine Absolute platinum: 32.3 ± 14.2 pmol/g tissue
  Kidney Absolute platinum: 44.3 ± 11.5 pmol/g tissue
  Liver Absolute platinum: 38.2 ± 8.51 pmol/g tissue
  Muscle Absolute platinum: 2.08 ± 0.292 pmol/g tissue
  Plasma platinum: 17.2 ± 2.11 µM
  Brain Normalized platinum: 0.0282 ± 0.00518 ml/g tissue
  Heart Normalized platinum: 0.898 ± 0.0813 ml/g tissue
  Intestine Normalized platinum: 1.84 ± 0.571 ml/g tissue
  Kidney Normalized platinum: 2.47 ± 0.552 ml/g tissue
  Liver Normalized platinum: 2.23 ± 0.440 ml/g tissue
  Muscle Normalized platinum: 0.122 ± 0.0201 ml/g tissue
[1]; [5]
  Brain Absolute platinum: 0.436 ± 0.116 pmol/g tissue
  Heart Absolute platinum: 9.77 ± 1.20 pmol/g tissue
  Intestine Absolute platinum: 90.9 ± 28.0 pmol/g tissue
  Kidney Absolute platinum: 32.1 ± 2.93 pmol/g tissue
  Liver Absolute platinum: 81.8 ± 9.31 pmol/g tissue
  Muscle Absolute platinum: 1.62 ± 0.144 pmol/g tissue
  Plasma platinum: 13.5 ± 1.72 µM
  Brain Normalized platinum: 0.0328 ± 0.0114 ml/g tissue
  Heart Normalized platinum: 0.725 ± 0.0747 ml/g tissue
  Intestine Normalized platinum: 7.13 ± 2.47 ml/g tissue
  Kidney Normalized platinum: 2.40 ± 0.374 ml/g tissue
  Liver Normalized platinum: 6.09 ± 0.792 ml/g tissue
  Muscle Normalized platinum: 0.121 ± 0.0118 ml/g tissue
Genomic DNA; 10 μM, 1 h
  platinum-DNA adduct level, fold greater in wild-type than Oct1-/-: 2.4 fold
Genomic DNA; hepatocytes from Oct1-/- mice, 10 μM, 1 h
  platinum-DNA adduct level: 0.0351 ± 0.00344 pmol/μg DNA
Genomic DNA; hepatocytes from Oct1-/- mice, 10 μM, 1 h, disopyramide 150 μM
  platinum-DNA adduct level: 0.0338 ± 0.00798 pmol/μg DNA
Genomic DNA; hepatocytes from Oct1 wild-type mice, 10 μM, 1 h
  platinum-DNA adduct level: 0.0857 ± 0.0232 pmol/μg DNA
Genomic DNA; hepatocytes from Oct1 wild-type mice, 10 μM, 1 h, disopyramide 150 μM
  platinum-DNA adduct level: 0.0233 ± 0.00847 pmol/μg DNA
Genomic DNA; [6]
  fold decrease in platinum-DNA adduct formation by disopyramide: 3.7 fold
[2]; both Oct1+/+ and Oct1-/- mice
  contribution of renal clearance to total clearance of platinum from plasma: about 50%
[2]
  volume of distribution, Oct1 wild-type as fold of Oct1-/-: 1.77 fold
[3]; 10 μM, 1 hr
  hepatocellular uptake, wild-type as fold of Oct1-/-: 2.9 fold
[3]; hepatocytes from Oct1-/- mice, 10 μM, 1 hr
  hepatocellular uptake: 87.8 ± 7.61 pmol/mg protein/hr
[3]; hepatocytes from Oct1-/- mice, 10 μM, 1 hr, co-incubation with disopyramide 150 μM
  hepatocellular uptake: 95.8 ± 17.6 pmol/mg protein/hr
[3]; hepatocytes from Oct1 wild-type mice, 10 μM, 1 hr
  hepatocellular uptake: 251 ± 94.6 pmol/mg protein/hr
[3]; hepatocytes from Oct1 wild-type mice, 10 μM, 1 hr, co-incubation with disopyramide 150 μM
  hepatocellular uptake: 55.9 ± 1.41 pmol/mg protein/hr
[3]; [6]
  fold decrease in platinum uptake by disopyramide: 4.5 fold
Oct1+/+ and Oct1-/- mice; OCT1+/+ mice
  Kidney histopathological examination (affected/examined animals): Normal (4/4)
  Liver histopathological examination (affected/examined animals): Severe swollen hepatocytes (3/4); Mild swollen hepatocytes(1/4)
Oct1+/+ and Oct1-/- mice; OCT1-/- mice
  Kidney histopathological examination (affected/examined animals): Kidney tube protein contents (3/4); kidney hyaline necrosis (1/4)
  Liver histopathological examination (affected/examined animals): Mild swollen hepatocytes(1/4)
Oct1+/+ and Oct1-/- mice; Oct1+/+ mice
  serum BUN levels vs saline: significantly reduced
Oct1+/+ and Oct1-/- mice; [7]
  actual liver weight: 1.23 g
  liver-to-body-weight ratio increase compared with saline-treated mice: 28.8%
Oct1+/+ and Oct1-/- mice; Oct1+/+ mice, vs saline
  serum glucose levels: significant increase
  total serum protein levels: significant decrease
Oct1+/+ and Oct1-/- mice; Oct1-/- mice
  serum BUN vs saline: not affected
Oct1+/+ and Oct1-/- mice; [8]
  actual liver weight: 1.02 g
  liver-to-body-weight ratio increase compared with saline-treated mice: 14.7%
Oct1+/+ and Oct1-/- mice; both Oct1+/+ and Oct1-/- mice
  serum creatinine levels vs saline: not significantly different
Oct1+/+ and Oct1-/- mice; dose-range finding toxicity study
  dose resulting in significant changes in body weight, liver-to-body-weight ratio, liver function and hematology: ≥ 90 mg/kg
Oct1+/+ and Oct1-/- mice; either Oct1+/+ or Oct1-/- mice
  histological examination of intestine: no signs of intestinal toxicity
Oct1+/+ and Oct1-/- mice; either Oct1+/+ or Oct1-/- mice, i.v. once weekly for 3 weeks
  activities of ALT, AST and ALKP: not affected
Oct1+/+ and Oct1-/- mice; i.v. once weekly for 3 weeks
  body weight loss in Oct1-/- mice compared with Oct1+/+ mice: much greater
Oct1+/+ and Oct1-/- mice; wild-type mice, 120 mg/kg, dose-finding studies (data not shown)
  ALT: significant increases
Human OCT1
  uptake of platinum: 852 ± 135 pmol/mg protein/hr
